# Results taken from ChEMBL document CHEMBL5058577, “EUbOPEN Chemogenomics Library 2 (Multiplex)” (2022).
# Tested on: HEK-293T
# Experiment: Multiplex assay against HEK293T
# Type: toxicity, cell-based
# Conditions: human
# How it was run: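 Live cells carried four stains from seeding: Hoechst33342, BioTracker Green Microtubule Cytoskeleton Dye, MitoTracker Red and Annexin V Alexa Fluor 680. They were imaged on a CQ1 microscope at 37°C and 5% CO2 after compound addition. Using CellPathfinder machine-learning gating, cells were split into Hoechst high-intensity objects or normal cells, normal cells into healthy, pyknosed or fragmented nuclei, and pyknosed cells into mitotic or apoptotic; tubulin, mitochondrial-mass and membrane-permeability phenotypes are per cents of healthy-nucleus cells.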
# [1] = 12 h, 1 µM, compound concentration 1 uM, replicate 1
# [2] = 12 h, 1 µM, compound concentration 1 uM, replicate 2
# [3] = 12 h, 10 µM, compound concentration 10 uM, replicate 1
# [4] = 12 h, 10 µM, compound concentration 10 uM, replicate 2
# [5] = 24 h, 1 µM, compound concentration 1 uM, replicate 1
# [6] = 24 h, 1 µM, compound concentration 1 uM, replicate 2
# [7] = 24 h, 10 µM, compound concentration 10 uM, replicate 1
# [8] = 24 h, 10 µM, compound concentration 10 uM, replicate 2
# [9] = 48 h, 1 µM, compound concentration 1 uM, replicate 1
# [10] = 48 h, 1 µM, compound concentration 1 uM, replicate 2
# [11] = 48 h, 10 µM, compound concentration 10 uM, replicate 1
# [12] = 48 h, 10 µM, compound concentration 10 uM, replicate 2
smiles,measurement,setting,value
CCCCC1=NC2(CCCC2)C(=O)N1Cc1ccc(-c2ccccc2-c2nnn[nH]2)cc1 [IRBESARTAN],Population Apoptotic (%),[1],24%
same,Population Fragmented Nuclei (%),[1],9%
same,Population Healthy Nuclei (%),[1],79%
same,Population Hoechst High Intensity Objects (%),[1],9%
same,Population Membrane Permeable-Phenotype (%),[1],0%
same,Population Mitochondria Different-Phenotype (%),[1],34%
same,Population Mitotic Cells (%),[1],75%
same,Population Normal (%),[1],91%
same,Population Pyknosed Nuclei (%),[1],10%
same,Population Tubulin-Different-Phenotype (%),[1],17%
same,Total Cell Count,[1],500
same,Population Apoptotic (%),[2],28%
same,Population Fragmented Nuclei (%),[2],8%
same,Population Healthy Nuclei (%),[2],78%
same,Population Hoechst High Intensity Objects (%),[2],4%
same,Population Mitochondria Different-Phenotype (%),[2],63%
same,Population Mitotic Cells (%),[2],71%
same,Population Normal (%),[2],95%
same,Population Pyknosed Nuclei (%),[2],12%
same,Population Tubulin-Different-Phenotype (%),[2],20%
same,Total Cell Count,[2],353
same,Population Apoptotic (%),[3],50%
same,Population Fragmented Nuclei (%),[3],7%
same,Population Healthy Nuclei (%),[3],70%
same,Population Hoechst High Intensity Objects (%),[3],5%
same,Population Membrane Permeable-Phenotype (%),[3],2%
same,Population Mitochondria Different-Phenotype (%),[3],46%
same,Population Mitotic Cells (%),[3],50%
same,Population Normal (%),[3],94%
same,Population Pyknosed Nuclei (%),[3],22%
same,Population Tubulin-Different-Phenotype (%),[3],50%
same,Total Cell Count,[3],219
same,Population Apoptotic (%),[4],56%
same,Population Fragmented Nuclei (%),[4],6%
same,Population Healthy Nuclei (%),[4],78%
same,Population Hoechst High Intensity Objects (%),[4],13%
same,Population Membrane Permeable-Phenotype (%),[4],0%
same,Population Mitochondria Different-Phenotype (%),[4],66%
same,Population Mitotic Cells (%),[4],43%
same,Population Normal (%),[4],86%
same,Population Pyknosed Nuclei (%),[4],15%
same,Population Tubulin-Different-Phenotype (%),[4],33%
same,Total Cell Count,[4],351
same,Population Apoptotic (%),[5],31%
same,Population Fragmented Nuclei (%),[5],9%
same,Population Healthy Nuclei (%),[5],79%
same,Population Hoechst High Intensity Objects (%),[5],4%
same,Population Membrane Permeable-Phenotype (%),[5],0%
same,Population Mitochondria Different-Phenotype (%),[5],24%
same,Population Mitotic Cells (%),[5],68%
same,Population Normal (%),[5],95%
same,Population Pyknosed Nuclei (%),[5],10%
same,Population Tubulin-Different-Phenotype (%),[5],15%
same,Total Cell Count,[5],625
same,Population Apoptotic (%),[6],34%
same,Population Healthy Nuclei (%),[6],80%
same,Population Hoechst High Intensity Objects (%),[6],7%
same,Population Mitochondria Different-Phenotype (%),[6],45%
same,Population Mitotic Cells (%),[6],65%
same,Population Normal (%),[6],92%
same,Population Pyknosed Nuclei (%),[6],9%
same,Population Tubulin-Different-Phenotype (%),[6],14%
same,Total Cell Count,[6],456
same,Population Apoptotic (%),[7],27%
same,Population Fragmented Nuclei (%),[7],6%
same,Population Healthy Nuclei (%),[7],77%
same,Population Hoechst High Intensity Objects (%),[7],3%
same,Population Membrane Permeable-Phenotype (%),[7],1%
same,Population Mitochondria Different-Phenotype (%),[7],37%
same,Population Mitotic Cells (%),[7],72%
same,Population Normal (%),[7],96%
same,Population Pyknosed Nuclei (%),[7],15%
same,Population Tubulin-Different-Phenotype (%),[7],32%
same,Total Cell Count,[7],287
same,Population Apoptotic (%),[8],41%
same,Population Fragmented Nuclei (%),[8],11%
same,Population Hoechst High Intensity Objects (%),[8],10%
same,Population Membrane Permeable-Phenotype (%),[8],0%
same,Population Mitochondria Different-Phenotype (%),[8],49%
same,Population Mitotic Cells (%),[8],58%
same,Population Normal (%),[8],89%
same,Population Pyknosed Nuclei (%),[8],11%
same,Population Tubulin-Different-Phenotype (%),[8],22%
same,Total Cell Count,[8],434
same,Population Apoptotic (%),[9],29%
same,Population Fragmented Nuclei (%),[9],11%
same,Population Healthy Nuclei (%),[9],81%
same,Population Hoechst High Intensity Objects (%),[9],3%
same,Population Membrane Permeable-Phenotype (%),[9],0%
same,Population Mitochondria Different-Phenotype (%),[9],21%
same,Population Mitotic Cells (%),[9],70%
same,Population Normal (%),[9],96%
same,Population Pyknosed Nuclei (%),[9],7%
same,Population Tubulin-Different-Phenotype (%),[9],15%
same,Total Cell Count,[9],958
same,Population Apoptotic (%),[10],23%
same,Population Fragmented Nuclei (%),[10],9%
same,Population Healthy Nuclei (%),[10],84%
same,Population Hoechst High Intensity Objects (%),[10],2%
same,Population Membrane Permeable-Phenotype (%),[10],1%
same,Population Mitochondria Different-Phenotype (%),[10],19%
same,Population Mitotic Cells (%),[10],76%
same,Population Normal (%),[10],97%
same,Population Pyknosed Nuclei (%),[10],6%
same,Population Tubulin-Different-Phenotype (%),[10],8%
same,Total Cell Count,[10],705
same,Population Apoptotic (%),[11],25%
same,Population Fragmented Nuclei (%),[11],15%
same,Population Healthy Nuclei (%),[11],75%
same,Population Hoechst High Intensity Objects (%),[11],1%
same,Population Membrane Permeable-Phenotype (%),[11],0%
same,Population Mitochondria Different-Phenotype (%),[11],21%
same,Population Mitotic Cells (%),[11],75%
same,Population Normal (%),[11],98%
same,Population Pyknosed Nuclei (%),[11],9%
same,Population Tubulin-Different-Phenotype (%),[11],15%
same,Total Cell Count,[11],473
same,Population Apoptotic (%),[12],46%
same,Population Fragmented Nuclei (%),[12],12%
same,Population Healthy Nuclei (%),[12],80%
same,Population Hoechst High Intensity Objects (%),[12],3%
same,Population Mitochondria Different-Phenotype (%),[12],26%
same,Population Mitotic Cells (%),[12],53%
same,Population Normal (%),[12],96%
same,Population Pyknosed Nuclei (%),[12],6%
same,Total Cell Count,[12],684
